This passage reports inhibition, Ki and Ratio Ki results from ChEMBL document CHEMBL3739355, “Design, synthesis and evaluation of bitopic arylpiperazinephenyl-1,2,4-oxadiazoles as preferential dopamine D3 receptor ligands” (Bioorg Med Chem, 2016).

A word on the inhibition: it is the relative decrease from the control value, in per cent. As a reminder, the Ki is the equilibrium dissociation constant of an inhibitor or competing ligand from its target. Higher therefore signals a looser hold on the target.

Assay [1] concerns the target T1, D(3) dopamine receptor (Homo sapiens, UniProt P35462). The assay is described as follows: Displacement of [3H]-sulpiride from human dopamine D3 receptor expressed in HEK293 cells at 0.1 uM after 150 mins by liquid scintillation counting. It counts as cell-based. The procedure, abridged: (§1)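 Transiently PEI-transfected HEK293 cells expressing human D2R or D3R, serum-free, rinsed ice-cold. Each ligand at a single concentration competed at 4 °C for 150 min with [³H]-sulpiride: 2.2 nM for D2R, 4.4 nM for D3R. Unbound label removed by three washes in ice-cold MEM/10 mM HEPES pH 7.4. Cells were lysed in 1% SDS and bound radioactivity read by liquid scintillation.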
For orientation: Loss of bound radioactivity is the signal in a displacement assay; it reports binding, not function.

Assay [2] addresses T2, D(2) dopamine receptor (Homo sapiens, UniProt P14416). As to the kind of experiment: Displacement of [3H]-sulpiride from human dopamine D2 receptor expressed in HEK293 cells at 0.1 uM after 150 mins by liquid scintillation counting. It counts as cell-based. The procedure, abridged: as §1
Assay [3] has as its target T2, D(2) dopamine receptor. The assay is described as follows: Displacement of [3H]-sulpiride from human dopamine D2 receptor expressed in HEK293 cells after 150 mins by liquid scintillation counting. Format: cell-based. In short, it runs like this:
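HEK293 cells grown in MEM with 10% FBS and penicillin/streptomycin, PEI-transfected with human D2R plasmid (medium changed at 4 h, grown 24 h), then seeded and cultured overnight. Rinsed with ice-cold serum-free MEM, incubated with 2.2 nM [³H]-sulpiride plus varying ligand concentrations at 4 °C for 150 min. Washed three times in ice-cold MEM/10 mM HEPES pH 7.4, lysed in 1% SDS, scintillation counted. IC50 came from nonlinear regression curve fits.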

Assay [4] addresses T1, D(3) dopamine receptor. The assay is described as follows: Displacement of [3H]-sulpiride from human dopamine D3 receptor expressed in HEK293 cells after 150 mins by liquid scintillation counting. Format: cell-based.
The species named for assay [5] is Homo sapiens. As to the kind of experiment: Selectivity ratio of Ki for human dopamine D2 receptor to Ki for human dopamine D3 receptor.
The target of assay [6] is T1, D(3) dopamine receptor. As to the kind of experiment: Displacement of [3H]-sulpiride from human dopamine D3 receptor expressed in HEK293 cells at 1 uM after 150 mins by liquid scintillation counting. It counts as cell-based. The procedure, abridged:
as §1

In assay [7] the target is T2, D(2) dopamine receptor. The assay is described as follows: Displacement of [3H]-sulpiride from human dopamine D2 receptor expressed in HEK293 cells at 1 uM after 150 mins by liquid scintillation counting. It counts as cell-based. In short, it runs like this:
as §1

Structures are written as SMILES. Several values for one entry are separate records, joined by “and”; a condition that tells them apart may be missing. Identical values can stand only once.

T2 sequence (P14416 whole entry): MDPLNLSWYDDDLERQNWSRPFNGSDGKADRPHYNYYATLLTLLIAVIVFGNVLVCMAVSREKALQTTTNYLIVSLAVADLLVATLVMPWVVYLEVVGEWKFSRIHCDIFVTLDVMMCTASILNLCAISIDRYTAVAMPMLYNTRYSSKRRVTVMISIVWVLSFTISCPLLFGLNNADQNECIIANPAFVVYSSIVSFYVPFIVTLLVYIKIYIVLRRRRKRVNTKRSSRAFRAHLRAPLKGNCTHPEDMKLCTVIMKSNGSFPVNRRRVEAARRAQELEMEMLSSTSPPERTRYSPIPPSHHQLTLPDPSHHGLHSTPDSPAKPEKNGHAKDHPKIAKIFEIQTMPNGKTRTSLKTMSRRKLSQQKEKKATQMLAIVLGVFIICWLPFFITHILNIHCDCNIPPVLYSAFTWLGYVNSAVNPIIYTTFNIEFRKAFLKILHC
T1 sequence (P35462 whole entry): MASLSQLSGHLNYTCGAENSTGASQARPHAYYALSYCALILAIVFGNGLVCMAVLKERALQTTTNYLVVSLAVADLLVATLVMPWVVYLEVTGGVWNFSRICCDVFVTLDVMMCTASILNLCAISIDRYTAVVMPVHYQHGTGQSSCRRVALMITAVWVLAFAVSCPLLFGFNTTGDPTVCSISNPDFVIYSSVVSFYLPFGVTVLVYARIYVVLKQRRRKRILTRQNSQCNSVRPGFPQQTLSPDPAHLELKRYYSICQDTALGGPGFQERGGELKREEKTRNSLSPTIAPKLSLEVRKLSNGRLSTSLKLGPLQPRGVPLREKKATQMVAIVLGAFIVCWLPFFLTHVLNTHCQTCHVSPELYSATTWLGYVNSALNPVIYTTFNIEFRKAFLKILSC

With `Clc1ccc(N2CCN(CCCCNc3noc(-c4ccccn4)n3)CC2)c(Cl)c1`, the inhibition in assay [1] was 9.5% and 14.8%; in assay [2], 7.8% and 17.9%.

With `Clc1ccc(N2CCN(CCCCNc3noc(-c4ccccc4)n3)CC2)cc1`, the values for the inhibitory constant (Ki) in assay [3] and in assay [4] were 79.6 µM and 0.27 µM, respectively. The Ratio Ki in assay [5] stood at 297. Besides, in assay [2], the inhibition is -2.6% and 8.3%.

As for `Clc1ccc(N2CCN(CCCCNc3noc(-c4ccc(Br)cc4)n3)CC2)c(Cl)c1`, the inhibition in assay [1] worked out at 14.2%; in assay [2], 12.7%.

For the compound `CCCN(CCCCN1CCN(c2cccc(C(F)(F)F)c2)CC1)c1noc(-c2ccccc2)n1`, the results for the inhibition in assay [6] and in assay [7] were 9.7% and 17.8%, respectively.

Take `CCCN(CCCCN1CCN(c2cccc(Cl)c2Cl)CC1)c1noc(-c2ccccc2)n1`: the inhibition was 22.1% in assay [6] and 50.1% in assay [7].

As for `Clc1ccc(-c2nc(NCCCCN3CCN(c4ccc(Cl)cc4Cl)CC3)no2)cc1`, the inhibition in assay [1] is 33.8% and 16.6%; in assay [2], 15.2% and 40%.

In the case of `COc1ccccc1-c1nc(NCCCCN2CCN(c3ccc(Cl)cc3Cl)CC2)no1`, the inhibition in assay [1] is 4.2% and 7.7%; in assay [2], 5.6% and 5.4%.

Consider `Clc1ccc(N2CCN(CCCCNc3noc(-c4ccccc4)n3)CC2)c(Cl)c1` [listing 1 of 3 here], for which the Ki in assay [3] turned out to be 6.23 µM; in assay [4], 0.81 µM.

For `CCCN(CCCCN1CCN(c2ccc(Cl)cc2Cl)CC1)c1noc(-c2ccccc2)n1`, the values for the inhibition in assay [6] and in assay [7] were 15.1% and -0.6%, respectively.

In the case of `Fc1ccccc1N1CCN(CCCCNc2noc(-c3ccccc3)n2)CC1`, the figures for the inhibition in assay [1] and in assay [2] were 50.7% and 69.8%, respectively.

For `O=C(NCCCCN1CCN(c2ccc(Cl)cc2Cl)CC1)c1cc2ccccc2[nH]1`, the Ki in assay [3] is more than 23.9 µM.

With `FC(F)(F)c1cccc(N2CCN(CCCCNc3noc(-c4ccccc4)n3)CC2)c1`, the values for the inhibition in assay [1] and in assay [2] were 35.3% and 19.8%, respectively.

Turning to `Clc1ccc(N2CCN(CCCCNc3noc(-c4ccccc4)n3)CC2)c(Cl)c1` [listing 2 of 3 here], the Ratio Ki in assay [5] is 7.7 and 4.4.

Turning to `Clc1cccc(-c2nc(NCCCCN3CCN(c4ccc(Cl)cc4Cl)CC3)no2)c1`, the inhibition in assay [1] is 37% and 41.5%; in assay [2], 28.3% and 40.4%.

Consider `N#Cc1ccc(-c2nc(NCCCCN3CCN(c4ccc(Cl)cc4Cl)CC3)no2)cc1`, for which the inhibition in assay [1] is 36.6% and 11.8%; in assay [2], 8.8% and 22.8%.

Turning to `Clc1ccc(N2CCN(CCCCNc3noc(-c4ccccc4)n3)CC2)c(Cl)c1` [listing 3 of 3 here], the figures for the Ki in assay [3] and in assay [4] were 1.29 µM and 0.29 µM, respectively.

With `CCCN(CCCCN1CCN(c2ccccc2F)CC1)c1noc(-c2ccccc2)n1`, the results for the inhibition in assay [6] and in assay [7] were 3.2% and 10.6%, respectively.
